Bioassay records (PubChem BioAssay)
CFTR F508del cor: CFTR F508del correction in bronchial cells. CFBE cells, YFP halide quenching; stimulated with forskolin plus potentiator P3; % fluorescence drop versus neutral controls. activity (quench increase), % at 7.58 µM. 350,000 compounds, 0.36% hits. AID 720511;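 active = mean added fluorescence quench of at least 8% versus neutral control, with both replicates also reaching 8%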;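 also: cells transiently co-express mutant CFTR-F508del with the halide-sensitive YFP; corrector assay measuring rescue of mutant channel to the surface after 24 h compound exposure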
CaV13 FRET inh: Primary screen for inhibitors of IQ motif and Ca2+-dependent inactivation inhibitor domain binding in CACNA1D, Förster resonance energy transfer in living cells, …; HEK cells, CFP/YFP FRET ICDI-IQ, plate reader, 10 min; percent FRET-ratio fall versus neutral wells; inhibition, % at 12.3 µM; 340,000 compounds, 0.098% hits; AID 743397;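 active = mean replicate inhibition of at least 30% and at least 1% of replicates passing that level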
Ecoli rRNA inh: selective bacterial rRNA inhibition in E. coli. E. coli WT GFP vs humanized-ribosome RFP mutants, fluorescence, 24 h; stronger effect = lower value; DMSO median 0, no signal -100. GFP signal change (wild-type ribosome), % (test concentration not listed). 350,000 compounds, 1.6% hits. AID 720706;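 active = significant combined selectivity score with lowered wild-type GFP, culture density cut under 30%, mutant RFP and density less affected; inactive = any of these conditions unmet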
Cneo AK release: causes C. neoformans cell lysis. adenylate kinase release luminescence, 4 h; normalised: neutral wells 0, clomiphene wells 100. lysis activity, % at 15 µM. 360,000 compounds, 0.2% hits. AID 651654;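 active = mean lysis activity across replicates of at least 80%, whatever share of replicates individually reach that level; inactive = mean lysis activity below 80%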
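Material: C. neoformans cells; Schedule: 4 h static compound exposure, 37 °C, read 1 h post-reagent; Measured by: adenylate kinase release luminescence; Read-out: signal increase indicating cell lysis; Controls: Clomiphene as positive lysis control.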
A number is an active result; i = inactive; nt = no result shown. Sampled rows, rich in hits. Any-hit rate of the full collection: about 1.7%.

SMILES	CFTR F508del cor	CaV13 FRET inh	Ecoli rRNA inh	Cneo AK release
Cc1ccc(/C=C2\SC(=S)N(CCCC(=O)N3CCOCC3)C2=O)cc1	i	i	-26	i
C[C@@H]1CN([C@H](C)CO)C(=O)c2cc(C3=CCCC3)cnc2O[C@@H]1CN(C)C(=O)Nc1ccccc1	i	nt	i	i
O=C(NNC(=O)c1ccccc1O)c1ccc(Br)cc1	i	i	-23.5	i
CCOC(=O)Cc1nn(Cc2ccccc2)c(=O)c2ccccc12	i	i	-26	nt
COc1ccc(OCCn2cc(/C=N/NC(=O)c3ccncc3)c3ccccc32)cc1	nt	i	-20	nt
CCCN(C)C[C@H]1Oc2ncc(-c3cccc(C#N)c3)cc2C(=O)N([C@H](C)CO)C[C@@H]1C	i	nt	i	i
CCC(=O)N[C@@H]1CC[C@H](CC(=O)OC)O[C@@H]1CO	i	nt	i	i
C[C@H](CO)N1C[C@H](C)[C@H](CN(C)C(=O)Nc2ccc(F)cc2)Oc2ccc(NC(=O)Nc3ccc(F)cc3)cc2C1=O	i	nt	i	i
COc1ccc(-c2csc(NC(=O)c3cccs3)c2C(=O)O)cc1OC	i	nt	-34.3	nt
O=c1c2ccccc2oc2cc(-c3ccc4[nH]ccc4c3)ccc12	10	i	i	i
C[C@@H]1CN([C@@H](C)CO)C(=O)c2cc(C#CCN(C)C)cnc2O[C@H]1CN(C)Cc1ccccc1F	nt	nt	i	i
O=C(N/N=C/c1ccco1)c1cc(-c2ccc(Cl)cc2)n[nH]1	i	i	-19.2	nt
CCS(=O)(=O)c1ncc(Cl)c(C(=O)Nc2ccc(S(=O)(=O)N(C)c3ccccc3)cc2)n1	i	i	-36.3	i
CC(C)n1cnc2c(NCc3ccccc3)cc(Cc3ccc(F)cc3)cc21	i	i	-21	i
Cc1ccc(-c2csc3nc[nH]c(=S)c23)cc1	nt	i	nt	nt
CCCNC(=O)N1C[C@H](O)COC[C@@H]2O[C@@H](CC(=O)N3CCCCC3)CC[C@H]21	i	nt	i	i
O=[N+]([O-])/C=C\c1ccc(N2CCOCC2)cc1	i	i	-19.1	nt
CCOc1ccc(OCCC(=O)OCC(=O)c2c(N)n(CC(C)C)c(=O)n(C)c2=O)cc1	i	i	-17	i
CN1CCN(C(=O)C[C@H]2CC[C@@H]3[C@H](COC[C@@H](O)CN3C(=O)Nc3ccc(Cl)cc3)O2)CC1	i	nt	-27	i
Clc1cccc(Cc2c(-c3ccco3)nc3c4ccccc4ccn23)c1	i	i	nt	nt
CO[C@H]1CN(C)C(=O)c2cc(NC(C)=O)ccc2OC[C@@H](C)N(C(=O)c2cnccn2)C[C@@H]1C	i	nt	i	nt
COc1ccccc1C#Cc1ccc([C@H]2[C@@H](CO)N3CCCCN(C(=O)C4CC4)C[C@@H]23)cc1	i	nt	nt	i
COc1ccc(NC(=O)N(C)C[C@H]2OCCCC[C@@H](C)Oc3ccc(N(C)C)cc3C(=O)N([C@H](C)CO)C[C@H]2C)cc1	i	nt	i	112
COc1ccc(C(=O)C(/C=N/O)=N/Nc2ccc(F)cc2)cc1	i	i	-25.9	nt
Oc1cccc2ccc(/C=C/c3ccccc3Br)nc12	i	i	i	i
SMILES	CFTR F508del cor	CaV13 FRET inh	Ecoli rRNA inh	Cneo AK release
CCOc1ccc(/C=C2\SC(=S)N(CCC(=O)O)C2=O)cc1	i	i	-27	nt
O=C([C@@H]1[C@@H](CO)[C@@H]2Cn3c(ccc(-c4cccnc4)c3=O)[C@H]1N2Cc1cccnc1)N1CCOCC1	i	nt	i	i
CCOc1ccc(CCNC(=O)c2ccc(CS(=O)Cc3ccc(Cl)cc3)o2)cc1OCC (stereo not drawn)	i	i	-32	i
OC(COC(c1ccc(F)cc1)c1ccc(F)cc1)CN1CCCC(C(F)(F)F)C1 (stereo not drawn)	i	i	-22.9	i
O=C(O)c1ccc(Nc2cc(Cl)c3nonc3c2[N+](=O)[O-])cc1	i	i	i	i
COc1cc(C(=O)OCC(C)=O)cc(NC(=O)c2ccco2)c1OC	i	178.6	i	i
COc1ccc2noc3c2c1C(=O)c1ccccc1-3	37.3	i	i	i
S=c1[nH]cnc2scc(-c3ccc(Cl)cc3)c12	i	i	-51	i
COc1ccc(Oc2nc(-c3ccccn3)ncc2OC)cc1	i	i	-27.9	nt
Cc1cccc2nc(-c3cccnc3)c(Nc3ccccc3)n12	i	i	-36.0	i
COc1ccc(C(=O)Nc2ccccc2NC(=O)c2ccc(OC)cc2)cc1	i	i	nt	i
O=C(COn1nnc2ccc(S(=O)(=O)N3CCOCC3)cc21)Nc1c(F)c(F)c(F)c(F)c1F	i	i	-20.1	i
CCOc1ccc(OCc2ccc(C(=O)NN)o2)cc1	i	i	i	nt
COc1ccc(OC)c2[nH]c(C(=O)N/N=C/c3ccccc3O)cc12	14	i	i	i
CC(=O)NC(c1ccc2ccccc2c1)c1ccc2cccnc2c1O (stereo not drawn)	13.1	i	i	i
CCNC(=O)[C@H]1[C@H](CO)[C@H]2Cn3c(ccc(C4=CCCC4)c3=O)[C@@H]1N2Cc1ccccc1	i	nt	i	nt
O=C(C[C@H]1C=C[C@H](NC(=O)c2ccncc2)[C@@H](CO)O1)NCc1ccncn1	i	nt	i	nt
O=C(NCCc1ccc(Cl)cc1)C1CCN(S(=O)(=O)c2cccs2)CC1	nt	i	nt	i
C[C@@H]1CN(C)C(=O)c2cccnc2O[C@H]1CN(C)C	nt	nt	i	nt
COc1ccc(NC(=O)N(C)C[C@@H]2OCCCC[C@H](C)Oc3ccc(NC(=O)Nc4ccc5c(c4)OCO5)cc3C(=O)N([C@H](C)CO)C[C@@H]2C)cc1	i	nt	i	92
O=C(NNC(=O)C1CCCCC1)c1ccc(Br)cc1	i	i	-24.3	nt
Cc1noc(C)c1S(=O)(=O)Nc1ccc2c(c1)C(=O)N([C@@H](C)CO)C[C@H](C)[C@H](CN(C)C(=O)Nc1ccc3c(c1)OCO3)OCCCC[C@H](C)O2	i	nt	i	i
O=C(/C=C/c1ccccc1[N+](=O)[O-])N1CCN(c2ccc(F)cc2)CC1	i	i	-30.1	i
CCCc1cc(=O)[nH]c(Nc2ccc3c(c2)OCCO3)n1	i	i	-16.1	i
CC1CC(C)CN(c2oc(Cc3ccccc3)nc2C#N)C1 (stereo not drawn)	nt	i	nt	nt
SMILES	CFTR F508del cor	CaV13 FRET inh	Ecoli rRNA inh	Cneo AK release
CCCC#Cc1ccc([C@H]2[C@H](CO)N3C(=O)CN(C(=O)c4cccc(F)c4)C[C@@H]23)cc1	nt	nt	i	nt
O=C(C[C@H]1CC[C@H]2[C@@H](COC[C@@H](O)CN2S(=O)(=O)c2ccc(Oc3ccccc3)cc2)O1)NC1CCC1	i	nt	i	85.7
C[C@H](CO)N1C[C@H](C)[C@@H](CN(C)S(=O)(=O)c2cccs2)Oc2c(NC(=O)CCCN(C)C)cccc2C1=O	nt	nt	i	nt
Cc1ccc(CNC(=O)COC(=O)c2ccc(S(=O)(=O)N(C)C)cc2)cc1	8.1	i	i	i
C=CCN1C(=O)c2n[nH]c(COC)c2C1c1ccc2c(c1)OCO2 (stereo not drawn)	i	i	i	nt
COc1ccc(COc2cc(-c3cccc(OC)c3)nc3ccc(NC(=O)c4ccc(OC)cc4)cc23)cc1	8.2	i	i	i
O=C(CC(=O)Nc1nc(C23CC4CC(CC(C4)C2)C3)cs1)NCCO	i	i	i	i
Brc1ccc2c(c1)-c1ccccc1C1=NCCN12	i	i	i	i
Cc1nc2ccccc2n1Cc1ccccc1	i	i	i	i
CC=Cc1ccc2n(c1=O)C[C@H]1[C@H](CO)[C@@H](C(=O)N3CCc4ccccc4C3)N(C)[C@@H]21 (mixture of isomers)	i	nt	i	nt
COc1ccc(-c2csc(NC(=O)c3c(C)noc3C)n2)cc1	i	i	i	i
